Laboratory results published in paper PMC2151622 (The Journal of General Physiology, 2007).
Substitutions are numbered along the chain they refer to.

Legend:
Assay type in all cases: cell-based, rabbit
D444C after MTSES = biological target: T1, D444C after MTSES (Oryctolagus cuniculus, UniProt P31597, D444C); assay: Blockade of transient currents; conditions: for Decay time of transient currents blocked: D444C after MTSES, 10 mM compound; for IC50: read-out: IC50 for substrates/blockers of charge movements, D444C after MTSES (2 mM), Xenopus oocytes, mean ± SEM
T1 sequence (P31597 1-524 D444C): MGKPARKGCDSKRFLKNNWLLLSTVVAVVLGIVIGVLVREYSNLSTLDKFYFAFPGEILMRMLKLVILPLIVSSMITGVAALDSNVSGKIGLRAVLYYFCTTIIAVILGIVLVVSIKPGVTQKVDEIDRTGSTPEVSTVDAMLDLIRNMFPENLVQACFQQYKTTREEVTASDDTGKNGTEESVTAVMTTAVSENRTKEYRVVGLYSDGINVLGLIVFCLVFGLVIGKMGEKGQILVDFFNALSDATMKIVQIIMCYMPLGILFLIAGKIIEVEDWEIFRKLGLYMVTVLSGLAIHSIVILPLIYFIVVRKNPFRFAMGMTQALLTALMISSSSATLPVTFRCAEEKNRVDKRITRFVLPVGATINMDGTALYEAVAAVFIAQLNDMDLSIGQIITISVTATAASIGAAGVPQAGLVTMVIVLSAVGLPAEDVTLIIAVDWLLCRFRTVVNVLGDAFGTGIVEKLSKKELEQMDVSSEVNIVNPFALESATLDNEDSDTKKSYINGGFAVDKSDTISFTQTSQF
Summary of the method: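 Oocytes were injected with cRNA for His-tagged EAAC1 D444C and held by two-electrode voltage clamp at −25 mV, stepped from −100 to +40 mV in 10-mV steps of 250 ms each, in ND96 pH 7.5. MTSES (2 mM final) was added under clamp with flow stopped, reacted 2 min, then washed out 5 min. Transients were taken as buffer minus buffer+compound (10 mM) and decay times fitted to a first-order exponential; 3–10 oocytes.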

D444S-EAAC1 [1] = biological target: T2, D444S-EAAC1 (Oryctolagus cuniculus, UniProt P31597, D444S); assay: Substrate-induced steady-state transport currents in oocytes expressing D444S; conditions: 2 mM for L-aspartate and succinate, other concentrations not given
T2 sequence (P31597 1-524 D444S): T1 sequence (P31597 1-524 D444C) with C444S

D444A mutant EAAC1 = biological target: T3, D444A mutant EAAC1 (Oryctolagus cuniculus, UniProt P31597, D444A); assay: Blockade of sodium-dependent transient currents; conditions: read-out: IC50 for substrates/blockers of charge movements, Xenopus oocytes, mean ± SEM
T3 sequence (P31597 1-524 D444A): T1 sequence (P31597 1-524 D444C) with C444A

D444S-EAAC1 [2] = biological target: T2, D444S-EAAC1; assay: Blockade of sodium-dependent transient currents; conditions: D444S; for Decay time of transient currents blocked: 10 mM compound, at −100 mV; for IC50: read-out: IC50 for substrates/blockers of charge movements, Xenopus oocytes, mean ± SEM
Summary of the method: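 Oocytes expressing the mutant were clamped in sodium ND96 and given 250-ms pulses from −25 mV to −100…+40 mV, with and without compound; TBOA was added to a stopped bath. Isolated transients (without minus with compound) were integrated at −100 and +40 mV and summed. Charge was normalised to 10 mM of each compound and Hill-fitted; 4–6 oocytes. Decay came from an exponential fit; 3–10 oocytes.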

D444E-EAAC1 = biological target: T4, D444E-EAAC1 (Oryctolagus cuniculus, UniProt P31597, D444E); assay: Blockade of sodium-dependent transient currents; conditions: for Decay time of transient currents blocked: at +80 mV; for IC50: read-out: IC50 for substrates/blockers of charge movements, Xenopus oocytes, mean ± SEM
T4 sequence (P31597 1-524 D444E): T1 sequence (P31597 1-524 D444C) with C444E
Summary of the method: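 Oocytes expressing the mutant were voltage clamped in ND96 (pH 7.5, HEPES) and stepped from −25 mV. Transients are buffer current minus buffer-plus-compound current. Charge is the sum of current–time integrals at −100 and +80 mV, normalised to 1 mM L-aspartate or 15 mM succinate, and fitted to a generalized Hill equation. Decay constants come from a first-order exponential fit; mean ± SEM of 3–10 oocytes.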

| Decay time of transient currents blocked (D444E-EAAC1; 10 mM compound) [ms] | SMILES | Decay time of transient currents blocked (D444C after MTSES) [ms] | IC50 (D444C after MTSES) [µM] | Induction of steady-state transport currents (D444S-EAAC1 [1]) | IC50 (D444A mutant EAAC1) [µM] | Decay time of transient currents blocked (D444S-EAAC1 [2]) [ms] | IC50 (D444S-EAAC1 [2]) [µM] | IC50 (D444E-EAAC1) [µM] | Suppression of the transient currents (D444E-EAAC1; 2 mM) | Decay time of transient currents blocked (D444E-EAAC1; 15 mM succinate) [ms] | Inhibition of the transient currents, concentration dependence (D444E-EAAC1; up to 15 mM) |
| --- | --- | --- | --- | --- | --- | --- | --- | --- | --- | --- | --- |
| 10.6 ± 1 | N[C@@H](CC(=O)O)C(=O)O [L-Aspartate, L-aspartate] | 10.2 ± 0.4 | 112 ± 19 | not observed | 720 ± 80 | 12.2 ± 0.6 | 130 ± 15 | 9 ± 1 |  |  |  |
|  | O=C(O)CCC(=O)O [Succinate, succinate] | 8.7 ± 1.5 | 716 ± 25 | did not induce any steady-state currents | 870 ± 110 | 9.9 ± 0.7 | 1340 ± 110 | > 6000 | only slightly suppressed | 5.1 ± 0.7 | saturation was not reached |
